Legend:
[1] = molecular target: T1, Neuronal acetylcholine receptor; alpha4/beta2 (Rattus norvegicus) (UniProt P09483+P12390); assay: In vitro inhibition of [3H]cytisine binding in rat brain tissue at Nicotinic acetylcholine receptor alpha4-beta2 at 100 uM; type: tissue-based
[2] = molecular target: T2, Neuronal acetylcholine receptor; alpha4/beta2 (Rattus norvegicus, UniProt P09483+P12390); assay: In vitro binding affinity by inhibiting [3H]cytisine binding in rat brain tissue at Nicotinic acetylcholine receptor alpha4-beta2; type: tissue-based
T2 sequence (P09483 whole entry): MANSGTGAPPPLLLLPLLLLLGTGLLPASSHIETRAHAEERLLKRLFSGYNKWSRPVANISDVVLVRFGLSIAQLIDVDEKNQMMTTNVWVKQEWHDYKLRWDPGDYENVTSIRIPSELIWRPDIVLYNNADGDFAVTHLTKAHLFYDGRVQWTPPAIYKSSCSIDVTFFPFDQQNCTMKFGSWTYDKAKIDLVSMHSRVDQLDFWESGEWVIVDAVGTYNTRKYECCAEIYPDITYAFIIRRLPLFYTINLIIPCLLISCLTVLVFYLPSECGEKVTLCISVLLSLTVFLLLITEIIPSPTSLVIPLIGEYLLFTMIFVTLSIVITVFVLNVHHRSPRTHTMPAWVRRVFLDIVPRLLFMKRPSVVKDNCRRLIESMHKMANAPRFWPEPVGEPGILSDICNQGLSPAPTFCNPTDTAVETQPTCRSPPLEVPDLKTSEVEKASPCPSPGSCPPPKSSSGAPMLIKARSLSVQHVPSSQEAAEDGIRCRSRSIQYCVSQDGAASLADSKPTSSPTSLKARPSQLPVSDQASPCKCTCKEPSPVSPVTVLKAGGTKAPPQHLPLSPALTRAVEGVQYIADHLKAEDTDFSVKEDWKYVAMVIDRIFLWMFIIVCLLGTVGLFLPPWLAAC
T2 sequence (P12390 whole entry): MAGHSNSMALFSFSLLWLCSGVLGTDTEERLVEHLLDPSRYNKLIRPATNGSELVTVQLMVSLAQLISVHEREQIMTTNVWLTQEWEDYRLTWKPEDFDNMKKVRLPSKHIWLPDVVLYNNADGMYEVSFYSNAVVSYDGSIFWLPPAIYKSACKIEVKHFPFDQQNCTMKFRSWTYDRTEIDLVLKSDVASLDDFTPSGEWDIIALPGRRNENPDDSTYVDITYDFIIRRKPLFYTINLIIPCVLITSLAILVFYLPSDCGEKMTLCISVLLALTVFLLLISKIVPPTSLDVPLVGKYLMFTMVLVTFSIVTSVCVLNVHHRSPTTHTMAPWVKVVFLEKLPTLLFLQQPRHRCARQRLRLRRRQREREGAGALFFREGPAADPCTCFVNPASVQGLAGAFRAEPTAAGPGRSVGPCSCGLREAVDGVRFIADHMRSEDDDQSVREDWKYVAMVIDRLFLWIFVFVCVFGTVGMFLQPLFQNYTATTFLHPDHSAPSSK

[3] = tested on: Mus musculus; assay: In vivo analgesic agonist activity after subcutaneous administration, using tail-flick assay; type: functional; settings: sc
How it was run: (§1)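 Male CD-1 mice (25-35 g) were dosed subcutaneously on the back at 10 mL/kg. Tail-flick latency to a focused light beam was read by photocell as the mean of two trials, with a 12 s cutoff. Percent effect was (test − baseline)/(12 − baseline latency). ED50 with CI95 came from nonlinear regression of dose-response curves.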

[4] = molecular target: T2, Neuronal acetylcholine receptor; alpha4/beta2; assay: In vitro binding affinity by inhibiting [3H]dopamine release in rat brain tissue at Nicotinic acetylcholine receptor alpha4-beta2; type: functional, tissue-based
[5] = tested on: Mus musculus; assay: In vivo analgesic agonist activity after subcutaneous administration, using hotplate assay; type: functional; settings: sc
How it was run: (§2)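 Male CD-1 mice (25-35 g) were dosed subcutaneously on the back at 10 mL/kg. Hotplate held at 52 °C; latency was timed to hind-paw lick or jump. Percent effect was calculated as (test − baseline latency)/(12 − baseline latency). ED50 with CI95 came from nonlinear regression of dose-response curves.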

[6] = molecular target: T1, Neuronal acetylcholine receptor; alpha4/beta2 (Rattus norvegicus); assay: In vitro % inhibition of [3H]cytisine binding in rat brain tissue at Nicotinic acetylcholine receptor alpha4-beta2 at 100 uM; type: tissue-based
[7] = molecular target: T2, Neuronal acetylcholine receptor; alpha4/beta2; assay: in vitro binding affinity by inhibiting [3H]cytisine binding in rat brain tissue at Nicotinic acetylcholine receptor alpha4-beta2
[8] = tested on: Mus musculus; assay: In vivo analgesic activity was measured in mouse upon subcutaneous administration using hotplate assay; type: functional; settings: sc; how it was run: as §2
[9] = molecular target: T2, Neuronal acetylcholine receptor; alpha4/beta2; assay: In vitro binding affinity by inhibiting [3H]dopamine release in rat brain tissue at aNicotinic acetylcholine receptor alpha4-beta2; type: functional, tissue-based
How it was run: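 Striatal slices (250 µm) from male Sprague-Dawley rats were loaded with 15 nM [3H]dopamine plus 0.1 mM ascorbic acid at 37 °C for 30 min in oxygenated Krebs-HEPES buffer pH 7.4, with domperidone present after loading. Slices were superfused with a 2 min test-drug pulse (S1), then 10 mM K+ for 2 min (S2). Five drug concentrations were used; S1/S2 fractional release ratios gave EC50.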

[10] = tested on: Mus musculus; assay: In vivo analgesic activity was measured in mouse upon subcutaneous administration using tail-flick assay; type: functional; settings: sc; how it was run: as §1
[11] = molecular target: T1, Neuronal acetylcholine receptor; alpha4/beta2 (Rattus norvegicus); assay: In vitro inhibition of [3H]cytisine binding in rat brain tissue at Nicotinic acetylcholine receptor alpha4-beta2; type: tissue-based; settings: concentration not given here
How it was run: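 Membranes were spun at 35 000g and resuspended. They were preincubated on ice for 5 min with test drug, then given 3.5 nM [3H]cytisine for 90 min at 2 °C. Nonspecific binding was taken with 1 mM (-)-nicotine. Drug concentrations were run in triplicate, with filtration and scintillation counting.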

`Ic1ccc(N2C3CCC2CC3)nc1` was tested, and the inhibition [1] was under 50%.

Work on `c1ccc(N2C3CCC2CC3)nc1` yielded an inhibition [1] of under 50%.

With `c1ccc(CN2C3CCC2CC3)nc1` the Ki [2] was 31300 nM.

For `Clc1ccc(CN2C3CCC2CC3)cn1`, the Ki [2] was 245 nM, the ED50 [3] was 11.1 mg/kg and the EC50 [4] was 79 nM. The ED50 [5] was 12.2 mg/kg.

Work on `Cc1ccc(N2C3CCC2CC3)cc1` yielded an inhibition [6] of under 50%.

Work on `c1ccc2c(N3C4CCC3CC4)cncc2c1` yielded an inhibition [1] of under 50%.

Work on `COc1ccc(N2C3CCC2CC3)cn1` yielded an inhibition [1] of under 50%.

For `c1cncc(CCN2C3CCC2CC3)c1`, the Ki [2] was 2230 nM.

Work on `c1cncc(N2C3CCC2CC3)c1` yielded an inhibition [1] of under 50%.

Work on `O=c1cccc2n1C[C@@H]1CNC[C@H]2C1` [CYTISINICLINE] yielded an EC50 [4] of 8.8 nM and a Ki [7] of 4.2 nM.

`c1cncc(CN2C3CCC2CC3)c1` was tested, and the Ki [2] was 98 nM, the ED50 [8] was 5.36 mg/kg and the EC50 [9] was 1.4 nM. It also gave an ED50 [10] of 12.4 mg/kg.

`c1ccc2nc(CN3C4CCC3CC4)ccc2c1` showed an inhibition [11] of under 50%.

In the case of `c1cc(N2C3CCC2CC3)ccn1`, the inhibition [1] is reported as under 50%.

With `Clc1ccc(C2CC3CCC2N3)cn1` (stereo in doubt; 1) [EPIBATIDINE] the ED50 [3] was 0.00046 mg/kg and the ED50 [5] was 0.00072 mg/kg.

`c1ccc2ncc(N3C4CCC3CC4)cc2c1` gave an inhibition [1] of under 50%.

Work on `c1cc(CN2C3CCC2CC3)ccn1` yielded an inhibition [1] of under 50%.
